In series [1] the target is T1, Adenosine receptor A3 (Homo sapiens, UniProt P0DMS8).
T1 sequence (P0DMS8 whole entry): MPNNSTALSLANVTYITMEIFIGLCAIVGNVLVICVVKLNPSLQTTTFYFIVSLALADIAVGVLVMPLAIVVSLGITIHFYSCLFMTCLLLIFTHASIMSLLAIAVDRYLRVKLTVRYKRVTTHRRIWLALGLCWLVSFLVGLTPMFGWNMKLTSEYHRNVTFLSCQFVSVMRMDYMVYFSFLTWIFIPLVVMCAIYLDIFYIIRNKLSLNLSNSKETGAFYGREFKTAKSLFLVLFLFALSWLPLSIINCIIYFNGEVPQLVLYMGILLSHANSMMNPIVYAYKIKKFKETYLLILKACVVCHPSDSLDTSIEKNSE
Put plainly: Inverse agonist activity at human recombinant A3 adenosine receptor expressed CHO cells by [35S]GTPgammaS binding assay. It is filed as functional, cell-based.

Series [2] is described as follows: Solubility of compound in water. Type of series: physicochemical.
Series [3] addresses T2, Adenosine receptor A2a (Homo sapiens, UniProt P29274). Put plainly: Displacement of [3H]ZM 241385 from human adenosine A2A receptor expressed in CHO cells at <=5000 nM after 60 mins by scintillation spectrometry. It is filed as cell-based. A general note: Displacement assays read how much labelled ligand stays bound in the presence of the test substance.
In series [4] the target is T3, Adenosine receptor A2b (Homo sapiens) (UniProt P29275).
T3 sequence (whole entry): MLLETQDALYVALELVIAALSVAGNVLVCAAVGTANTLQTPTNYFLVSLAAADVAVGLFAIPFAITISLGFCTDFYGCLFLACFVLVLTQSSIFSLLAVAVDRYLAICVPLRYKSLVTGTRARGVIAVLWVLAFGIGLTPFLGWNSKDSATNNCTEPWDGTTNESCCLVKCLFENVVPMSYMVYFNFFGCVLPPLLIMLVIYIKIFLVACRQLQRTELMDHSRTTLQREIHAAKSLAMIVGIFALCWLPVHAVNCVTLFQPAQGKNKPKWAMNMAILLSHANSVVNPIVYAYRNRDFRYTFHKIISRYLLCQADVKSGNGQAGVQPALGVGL
The series can be described thus: Antagonist activity human adenosine A2B receptor expressed in CHO cells assessed as inhibition of NECA-mediated [3H]cAMP accumulation at =<5000 nM after 150 mins by scintillation counter. Type of series: functional, cell-based. The procedure, abridged: (§1)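 Intact CHO cells expressing hA2B (1 x 10^6 cells/assay), preincubated 10 min at 37 °C in saline buffer pH 7.4 with 2 IU/mL adenosine deaminase and Ro 20-1724. Antagonism of 100 nM NECA-stimulated cAMP rise. Stopped with cold 6% TCA, ether-extracted. cAMP measured by competition binding with [3H]cAMP and beef adrenal binding protein (4 °C, 150 min), charcoal separation, scintillation counting. IC50 by sigmoid nonlinear regression, mean ± SEM.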
Background: Cyclic AMP is a second messenger, typically raised through Gs and lowered through Gi signalling.

Series [5] has as its target T2, Adenosine receptor A2a. Put plainly: Displacement of [3H]ZM 241385 from human adenosine A2A receptor expressed in CHO cells after 60 mins by scintillation spectrometry. It is filed as cell-based.
The target in series [6] is T4, Adenosine receptor A1 (Homo sapiens) (UniProt P30542).
T4 sequence (whole entry): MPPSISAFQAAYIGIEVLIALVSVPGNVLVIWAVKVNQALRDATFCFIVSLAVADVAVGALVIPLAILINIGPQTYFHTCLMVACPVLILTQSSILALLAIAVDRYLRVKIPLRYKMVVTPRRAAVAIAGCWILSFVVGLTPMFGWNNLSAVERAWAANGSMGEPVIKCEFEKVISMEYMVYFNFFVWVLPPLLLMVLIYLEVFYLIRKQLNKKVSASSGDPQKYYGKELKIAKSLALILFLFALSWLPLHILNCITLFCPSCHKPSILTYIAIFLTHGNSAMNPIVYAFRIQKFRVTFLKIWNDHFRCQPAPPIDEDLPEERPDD
Put plainly: Displacement of [3H]DPCPX from human adenosine A1 receptor expressed in CHO cells at =<5000 nM after 120 mins by scintillation spectrometry. It is filed as cell-based. The method in brief: (§2)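 hA1 CHO membranes (50 μg protein/assay) in 50 mM Tris HCl pH 7.4, pretreated with adenosine deaminase 2 UI/mL for 30 min at 37 °C. Incubated with 1 nM [3H]DPCPX plus 6-8 ligand concentrations for 120 min at 25 °C. Nonspecific binding defined with 1 μM DPCPX. Ki from IC50 by Cheng-Prusoff; geometric means with 95% confidence limits.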

Series [7] concerns the target Adenosine receptors; A1 & A3 (Homo sapiens) (UniProt P30542+P0DMS8). Put plainly: Ratio of Ki for human adenosine A1 receptor to Ki for human adenosine A3 receptor.
Series [8] has as its target T5, Adenosine receptor A2b (Homo sapiens, UniProt P29275).
T5 sequence (P29275 whole entry): T3 sequence (whole entry)
Put plainly: Antagonist activity human adenosine A2B receptor expressed in CHO cells assessed as inhibition of NECA-mediated [3H]cAMP accumulation after 150 mins by scintillation counter. It is filed as functional, cell-based. The procedure, abridged: as §1

In series [9] the target is T6, Adenosine receptor A1 (Homo sapiens, UniProt P30542).
T6 sequence (P30542 whole entry): T4 sequence (whole entry)
Put plainly: Displacement of [3H]DPCPX from human adenosine A1 receptor expressed in CHO cells after 120 mins by scintillation spectrometry. Type of series: cell-based. The method in brief: as §2

For series [10], the target named is T1, Adenosine receptor A3. The series can be described thus: Antagonist activity human adenosine A3 receptor expressed in CHO cells assessed as blockade of Cl-IB-MECA-mediated inhibition of forskolin-stimulated [3H]cAMP accumulation after 150 mins by scintillation counter. Type of series: functional, cell-based. The procedure, abridged:
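hA3-expressing CHO cells (1 x 10^6 cells/assay), preincubated 10 min at 37 °C in saline buffer pH 7.4 with adenosine deaminase 2 IU/mL and Ro 20-1724. Antagonism of 100 nM Cl-IB-MECA inhibition of cAMP in presence of 1 μM forskolin. Stopped with cold TCA. cAMP by [3H]cAMP competition protein binding (4 °C, 150 min), scintillation counting. IC50 from sigmoid nonlinear regression, mean ± SEM.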

Series [11] is filed under the species Homo sapiens. The series can be described thus: Ratio of Ki for human adenosine A2A receptor to Ki for human adenosine A3 receptor.
Series [12] concerns the target T1, Adenosine receptor A3. The series can be described thus: Displacement of [3H]MRE 3008F20 from human adenosine A3 receptor expressed in CHO cells after 120 mins by scintillation spectrometry. Type of series: cell-based. The procedure, abridged:
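Membranes from hA3 CHO cells (50 μg protein/assay) in 50 mM Tris HCl, 10 mM MgCl2, 1 mM EDTA pH 7.4, adenosine deaminase-treated. Incubated with 1 nM [3H]MRE 3008F20 and 6-8 ligand concentrations, 120 min at 4 °C. Nonspecific defined with 1 μM MRE 3008F20 (~25% of total). GF/B filtration, three ice-cold washes, scintillation counting. Ki via Cheng-Prusoff; geometric mean, 95% confidence limits, n = 3-6.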

The record followed here is ChEMBL document CHEMBL1799944, “New 2-heterocyclyl-imidazo[2,1-i]purin-5-one derivatives as potent and selective human A3 adenosine receptor antagonists” (J Med Chem, 2011).

T2 sequence (P29274 whole entry): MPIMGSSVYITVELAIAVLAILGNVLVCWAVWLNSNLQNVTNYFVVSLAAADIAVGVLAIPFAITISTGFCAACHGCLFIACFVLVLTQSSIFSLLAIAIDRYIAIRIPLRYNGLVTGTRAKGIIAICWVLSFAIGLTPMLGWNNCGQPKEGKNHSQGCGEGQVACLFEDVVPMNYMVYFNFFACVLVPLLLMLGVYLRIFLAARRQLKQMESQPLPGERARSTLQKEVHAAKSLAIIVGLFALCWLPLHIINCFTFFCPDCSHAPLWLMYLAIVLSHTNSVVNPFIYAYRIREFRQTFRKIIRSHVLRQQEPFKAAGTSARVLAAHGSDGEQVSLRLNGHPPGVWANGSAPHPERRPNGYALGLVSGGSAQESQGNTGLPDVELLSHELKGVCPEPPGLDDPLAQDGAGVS

Regarding `CC[C@@H]1CN2C(=O)N(C)c3nc(-c4cc(Cl)cc(Cl)c4Cl)[nH]c3C2=N1`, in series [1], the IC50 (as a rule, the point on the concentration scale where inhibition reaches its midpoint) is 4 nM.
Take `CCCN1C(=O)N2C[C@@H](CC)N=C2c2[nH]c(C34CCC(O)(CC3)CC4)nc21`: in series [2], the solubility – broadly, how much of the substance goes into solution per volume – is greater than 100 mg/mL.
For the compound `COc1cc(-c2nc3c([nH]2)C2=NC(C)CN2C(=O)N3Cc2ccccc2)on1` (racemic), the inhibition (as a rule, how much of the control response was suppressed) in series [3] stood at 5%; in [4], 11%; in series [6], 35%. The Ki (usually a measure of affinity in units of concentration, obtained from inhibition or displacement) in series [5] is greater than 5000 nM; in [9], greater than 5000 nM; in series [12] it was 2.68 nM. Besides, the Ratio Ki was 1800 in series [7] and greater than 1800 in [11]. Moreover, the IC50 was greater than 5000 nM in series [8] and 20.4 nM in series [10].
